Tests used:
[1] = cited from earlier work
[2] = Pharmacokinetics and tissue bio-distribution after single oral administration; format: in vivo, C57BL/6J mice; settings: for Level in most of the blood samples: after oral free-6-S or 6-S-NL 5 mg/kg
Method in brief: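 Single oral gavage of 5 mg/kg to fasted (4 h) female C57BL/6J mice, as free test compound in 0.5% CMC-Na/PBS or as lipid nanoparticles in PBS. Sparse sampling, 3 mice/time point: blood (K₂EDTA) 5 min–8 h; stomach, small intestine, colon, liver and kidney 15 min–8 h. Acetonitrile precipitation, LC-MS/MS (MRM) of parent and metabolites. Cmax and Tmax observed; T1/2 = ln2/k.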

Drug loading efficiency = format: physicochemical; settings: (encapsulated drug/total drug) x100%; natural lipid NPs
Method in brief: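 Loading into natural-lipid nanoparticles measured by dialysis in 10 K MWCO mini devices pre-equilibrated with release medium (3% MeOH, 0.1% Polysorbate 80 in PBS, pH 7.4). Entrapped drug is apical minus basal concentration; free drug is basal concentration. Quantified by HPLC-UV (C18 column, 282 nm). Efficiency = encapsulated/total drug ×100%, from three batches.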

inflamed Raw 264.7 cells = test: In vitro anti-inflammation assay; format: cell-based; settings: 1.0 μg/mL; for IL-1β gene expression / IL-6 gene expression / IL-10 gene expression / TNF-α gene expression: LPS-inflamed Raw 264.7 cells, RT-PCR; for Anti-inflammatory activities compared with 6-shogaol: inflamed Raw 264.7 cells
wounded Caco-2 BBE cells = test: In vitro wound-healing assay; format: cell-based; settings: 0.6 mL of 1.0 μg/mL solution; ECIS
Method in brief: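 Caco-2 BBE cells were grown on ECIS 8W1E electrode plates in humidified 5% CO₂. At confluence, medium with or without test compound (1.0 μg/mL) or control formulation was added. Monolayers were wounded by a 30 s pulse (40 kHz, 4.5 V), and recovery was followed as impedance, with resistance measured at 500 Hz and 1 V.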

[3] = oral 5 mg/kg, compared to the 6-S-NL group

Row | Structure (SMILES) | Effective 6-shogaol concentration in vitro [1] | Tmax of 6-shogaol in the colon ([2]; oral 5 mg/kg) | M13 concentrations in the small intestine, comparison ([2]; oral 5 mg/kg, compared to 6-S-NL) | AUC values of M2 and M13 in liver and kidney tissues, comparison [2, 3] | Exposure (AUC) of 6-shogaol in stomach and small intestine tissues, comparison [2, 3] | Drug loading efficiency (Drug loading efficiency) | IL-1β gene expression (inflamed Raw 264.7 cells) | IL-6 gene expression (inflamed Raw 264.7 cells) | IL-10 gene expression (inflamed Raw 264.7 cells) | TNF-α gene expression (inflamed Raw 264.7 cells) | Anti-inflammatory activities compared with 6-shogaol (inflamed Raw 264.7 cells) | Level in most of the blood samples [2] | Healing of wounded Caco-2 epithelial monolayers compared with 6-shogaol (wounded Caco-2 BBE cells)
1 | CCCCC/C=C/C(=O)CCc1ccc(O)c(OC)c1 [6-shogaol] | about 1 μg/mL | 1.5 h | higher | higher | significantly higher | 89.1 ± 2.6% |  |  |  |  |  |  | 
2 | CCCCCC(CC(=O)CCc1ccc(O)c(OC)c1)SC[C@H](N)C(=O)O (stereo partly shown) [M2] |  |  |  |  |  | 91.3 ± 3.1% | down-regulate | down-regulate | up-regulate | down-regulate | higher | below the LLOQ | healed significantly faster
3 | CCCCCC(CC(=O)CCc1ccc(O)c(OC)c1)SC[C@H](NC(=O)CC[C@H](N)C(=O)O)C(=O)NCC(=O)O (stereo partly shown) [M13] |  |  |  |  |  | 83.3 ± 1.9% | down-regulate | down-regulate | up-regulate | down-regulate | higher | below the LLOQ | healed significantly faster
